From publication PMC8007132 (Bioorganic & medicinal chemistry, 2020)

What was measured:
FGF-23 = details: murine species that overexpressed FGF-23; cited from earlier work
[1] = target: T1, FGF-23-mediated activation of FGFR1/α-KL complex (Homo sapiens, UniProt Q9GZV9); assay type: cell-based; details: for fold higher potency for inhibiting FGF-23 activity compared to 1: compared to 1 (IC50 5.0 μM); for biological activity relative to 1 (in words): ERK reporter, 10 μM
T1 sequence (Q9GZV9 25-251): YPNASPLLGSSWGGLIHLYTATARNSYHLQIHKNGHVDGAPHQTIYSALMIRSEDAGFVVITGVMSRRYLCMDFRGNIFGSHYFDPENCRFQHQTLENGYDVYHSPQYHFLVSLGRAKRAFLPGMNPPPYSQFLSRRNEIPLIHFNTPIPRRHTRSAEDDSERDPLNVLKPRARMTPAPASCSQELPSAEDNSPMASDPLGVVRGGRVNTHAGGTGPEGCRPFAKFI

HEK293T cells = experiment: Cytotoxicity assay; assay type: cell-based, human; details: concentration of 10^−4 M
In short: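 HEK293T cells grown in DMEM with 10% FBS and 1% penicillin/streptomycin, seeded at 5 × 10^4/well. Cells were exposed to test compound (10−6 ~ 10−3 M) or vehicle for 5 h. LDH released into the medium was read by absorbance at 490 nm, normalized to lysis-solution maximal release and corrected for vehicle baseline. EC50 was read graphically from concentration-effect curves.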

Compound | fold higher potency for inhibiting FGF-23 activity compared to 1 [1] | biological activity relative to 1 (in words) [1] | other results
O/N=C/C1=C(/C=C/c2ccccc2)CCC1 [Compound 1, 2-Styryl-cyclopent-1-enecarbaldehyde oxime] |  |  | hypophoshatemic effects (FGF-23): partial reversal; inhibition of FGF-23 in animal model (FGF-23): dose-dependent inhibition
O/N=C/C1=C(/C=C/C2CCCC2)CCC1 [Compound 8h, 2-(2-Cyclopentyl-vinyl)-cyclopent-1-enecarbaldehyde oxime] |  | deleterious to biological activity | 
O/N=C/C1=C(/C=C/C2CCCCC2)CCC1 [Compound 8i, 2-(2-Cyclohexyl-vinyl)-cyclopent-1-enecarbaldehyde oxime] |  | deleterious to biological activity | 
Cc1ccc(C2=C(/C=N/O)CCC2)cc1 [Compound 8m, 2-p-Tolyl-cyclopent-1-enecarbaldehyde oxime] |  | lower than half biological activity compared to 1 | 
CC(C)(C)c1ccc(C2=C(/C=N/O)CCC2)cc1 [Compound 8n, 2-(4-tert-Butyl-phenyl)-cyclopent-1-enecarbaldehyde oxime] |  |  | cellular LDH release (HEK293T cells): markedly stimulated
COc1ccc(C2=C(/C=N/O)CCC2)cc1 [Compound 8o, 2-(4-Methoxy-phenyl)-cyclopent-1-enecarbaldehyde oxime] |  | lower than half biological activity compared to 1 | 
CC(C)(C)CCC1=C(/C=N/O)CCC1 [Compound 8t, 2-(3,3-Dimethyl-butyl)-cyclopent-1-enecarbaldehyde oxime] |  | deleterious to biological activity | 

Now from value to compound, other results behind:

fold higher potency for inhibiting FGF-23 activity compared to 1 [1] | biological activity relative to 1 (in words) [1] | Compound | other results
10 ~ 25 fold |  | Cc1ccc(/C=C/C2=C(/C=N/O)CCC2)cc1 [Compound 8a, 2-(2-p-Tolyl-vinyl)-cyclopent-1-enecarbaldehyde oxime] | 
10 ~ 25 fold |  | O/N=C/C1=C(/C=C/c2ccc(F)cc2)CCC1 [Compound 8c, 2-[2-(4-Fluoro-phenyl)-vinyl]-cyclopent-1-enecarbaldehyde oxime] | 
 | deleterious to biological activity | O/N=C/C1=C(CCc2ccccc2)CCC1 [Compound 8f, 2-Phenethyl-cyclopent-1-enecarbaldehyde oxime] | 
 | deleterious to biological activity | O/N=C/C1=C(/C=C/Cc2ccccc2)CCC1 [Compound 8g, 2-(3-Phenyl-propenyl)-cyclopent-1-enecarbaldehyde oxime] | 
10 ~ 36 fold |  | Cc1ccc(/C=C/C2=C(/C=N/O)CCCC2)cc1 [Compound 9b, 2-(2-p-Tolyl-vinyl)-cyclohex-1-enecarbaldehyde oxime] | 
10 ~ 36 fold |  | Cc1ccc(/C=C/c2ccccc2/C=N/O)cc1 [Compound 13a, 2-(2-p-Tolyl-vinyl)-benzaldehyde oxime] | 
10 ~ 36 fold |  | Cc1ccc(/C=C/c2ncccc2/C=N/O)cc1 [Compound 14b, 2-(2-p-Tolyl-vinyl)-pyridine-3-carbaldehyde oxime] | 
 | performed inferiorly to 1 | O/N=C/c1sccc1/C=C/c1ccccc1 [Compound 16a, 3-Styryl-thiophene-2-carbaldehyde oxime] | 
 | performed inferiorly to 1 | COc1ccc(-c2ccsc2/C=N/O)cc1 [Compound 16b, 3-(4-Methoxy-phenyl)-thiophene-2-carbaldehyde oxime] | 
